Structures can show the parent of a compound that is named as a salt.
How the values were obtained:
[1] = molecular target: Kappa-type opioid receptor (Cavia porcellus, UniProt P41144); experiment: Binding affinity towards Opioid receptor kappa 1 by displacing the radioligand [3H]U-69593 from guinea pig brain membrane
Method in brief: (§1)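 Guinea pig brain membranes (homogenised, preincubated 37 °C 30 min, washed), 500 µg protein, with 12 concentrations of compound in 50 mM Tris-HCl pH 7.5 at 25 °C for 60 min. Nonspecific binding defined with 1 µM naloxone. Glass-fibre filtration, with PEI-soaked filters for kappa. IC50 by log-probit fit; three experiments in triplicate, mean ± SEM.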

Cavia porcellus = organism: Cavia porcellus; experiment: Selectivity kappa/delta
[2] = molecular target: Opioid receptor (mu and kappa) (Cavia porcellus) (UniProt P41144+P97266); experiment: Selectivity kappa/mu; type: protein assay
Mu-type opioid receptor = Mu-type opioid receptor (Cavia porcellus, UniProt P97266); experiment: Binding affinity towards Opioid receptor mu 1 by displacing the radioligand [3H]DAMGO from guinea pig brain membrane; method in brief: as §1
[3] = Binding affinity towards Opioid receptor delta 1 by displacing the radioligand [3H]naltrindole from guinea pig brain membrane

Mu-type opioid receptor, sequence (P97266 whole entry): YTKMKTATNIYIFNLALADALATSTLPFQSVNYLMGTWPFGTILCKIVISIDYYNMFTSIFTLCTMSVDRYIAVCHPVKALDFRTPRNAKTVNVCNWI
Opioid receptor (mu and kappa) (Cavia porcellus), sequence (P41144 whole entry, looked up): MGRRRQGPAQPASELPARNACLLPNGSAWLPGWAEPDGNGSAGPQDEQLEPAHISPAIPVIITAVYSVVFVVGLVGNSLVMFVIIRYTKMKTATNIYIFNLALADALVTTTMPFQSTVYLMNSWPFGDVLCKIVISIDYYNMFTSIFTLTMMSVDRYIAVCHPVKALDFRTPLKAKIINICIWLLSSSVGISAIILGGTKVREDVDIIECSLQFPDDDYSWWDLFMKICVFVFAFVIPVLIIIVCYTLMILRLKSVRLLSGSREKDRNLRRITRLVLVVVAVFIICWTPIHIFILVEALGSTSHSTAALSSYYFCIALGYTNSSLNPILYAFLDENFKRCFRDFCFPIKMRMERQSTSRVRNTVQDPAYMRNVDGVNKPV
Opioid receptor (mu and kappa) (Cavia porcellus), sequence (P97266 whole entry, looked up): as the sequence (P97266 whole entry) above
Kappa-type opioid receptor, sequence (P41144 whole entry): as the sequence (P41144 whole entry, looked up) above

Compound `Oc1ccc2c(c1)[C@@]13CCCCC1[C@@H](C2)N(C[C@@H]1CCCO1)CC3` (some centres not stated) has a Ki [1] of 0.15 nM, a Selectivity (Cavia porcellus) of 2 and a Selectivity [2] of 0.066. For the same compound, the Ki (Mu-type opioid receptor) was 0.01 nM.

`C[C@H]1C2C(=O)c3ccc(O)cc3[C@@]1(C)CCN2CC1CCCO1` (some centres not stated) showed a Ki [1] of 720 nM.

Compound `O=C1c2ccc(O)cc2C23CCCCC2C1N(CC1CC1)CC3` (single isomer, unassigned; (-)) has a Ki [1] of 24 nM, a Selectivity (Cavia porcellus) of 6 and a Selectivity [2] of 1. For the same compound, the Ki (Mu-type opioid receptor) was 240 nM.

With `O=C1c2ccc(O)cc2C23CCCCC2C1N(CC1CCCO1)CC3` (single isomer, unassigned; (-)) the Ki [1] was 0.18 nM, the Selectivity (Cavia porcellus) was 6 and the Selectivity [2] was 2. For the same compound, the Ki (Mu-type opioid receptor) was 0.38 nM.

With `Oc1ccc2c(c1)[C@@]13CCCC[C@H]1[C@@H](C2)N(CC1CCC1)CC3` [BUTORPHAN] the Ki [1] was 0.073 nM.

In the case of `C[C@H]1[C@H]2Cc3ccc(O)cc3[C@]1(C)CCN2CC1CC1` [CYCLAZOCINE], the Ki [1] is reported as 0.052 nM.

In the case of `Oc1ccc2c(c1)[C@@]13CCCC[C@H]1[C@@H](C2)N(CC1CC1)CC3` [CYCLORPHAN], the Ki [1] is reported as 0.053 nM.

For `CC[C@@]12CCN(CC3CC3)C(C(=O)c3ccc(O)cc31)[C@@H]2C` [ETHYLKETOCYCLAZOCINE], the Ki (Mu-type opioid receptor) was 0.78 nM and the Ki [3] was 3.4 nM.

`CN1CC[C@]23CCCC[C@H]2[C@H]1Cc1ccc(O)cc13` [LEVORPHANOL HYDROCHLORIDE] gave a Ki [1] of 2.3 nM, a Selectivity (Cavia porcellus) of […] and a Selectivity [2] of […]. For the same compound, the Ki (Mu-type opioid receptor) was […].
